Experimental data taken from ChEMBL document CHEMBL1158126, “Sodwanone and yardenone triterpenes from a South African species of the marine sponge Axinella inhibit hypoxia-inducible factor-1 (HIF-1) activation in both breast and prostate tumor cells” (J Nat Prod, 2006).
pIC50: −log10 of the molar value.

How the values were obtained:
[1] = system: PC-3; test: Cytotoxicity against human PC-3 cells after 48 hrs by neutral red assay; type: functional, cell-based; settings: PC-3, 48 h
Outline: (§1)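 Cells kept in DMEM/F12 with 10% FBS and antibiotics at 37° C, 5% CO2:95% air. Plated at 30,000 cells/well and grown 24 h. Compounds diluted in serum-free DMEM/F12 and added (n = 3). Incubated 48 h at 37° C under normoxia. Viability read by neutral red at OD540. % inhibition = 1 - OD540(treated)/OD540(control). Highest concentration tested 30 μM.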

[2] = system: T47D; test: Cytotoxicity against human T47D cells after 48 hrs by neutral red assay; type: functional, cell-based; outline: as §1
[3] = target: T1, Hypoxia inducible factors; HIF-1-alpha, HIF-2-alpha (Homo sapiens, UniProt Q16665+Q99814); test: Inhibition of hypoxia-induced HIF1 activation in human PC3 cells by reporter gene assay; type: cell-based; settings: pc-3
Outline: (§2)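 Luciferase reporter cells (T47D or PC-3) transfected, treated with compound and exposed to hypoxia (1% O2:5% CO2:94% N2). Normoxic comparison at 5% CO2:95% air. Compounds from 10 mM isopropanol stocks, tested up to 30 μM. Luciferase activity measured.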

[4] = system: MDA-MB-231; test: Cytotoxicity against human MDA-MB-231 cells after 48 hrs by neutral red assay; type: functional, cell-based; settings: MDA-MB-231, 48 h; outline: as §1
[5] = system: DU-145; test: Cytotoxicity against human DU145 cells after 48 hrs by neutral red assay; type: functional, cell-based; settings: DU-145, 48 h; outline: as §1
[6] = target: T1, Hypoxia inducible factors; HIF-1-alpha, HIF-2-alpha; test: Inhibition of 1,10 phenanthroline-induced HIF1 activation in human T47D cells by reporter gene assay; type: cell-based
Outline: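 Transfected T47D luciferase reporter cells. HIF-1 induced with the hypoxia mimetic 1,10-phenanthroline at 10 μM. Compounds from 10 mM isopropanol stocks, tested up to 30 μM. HIF-1 activity read as luciferase activity.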

[7] = target: T1, Hypoxia inducible factors; HIF-1-alpha, HIF-2-alpha; test: Inhibition of hypoxia-induced HIF1 activation in human T47D cells by reporter gene assay; type: cell-based; outline: as §2

Structure (SMILES) | pIC50 [1] | pIC50 [2] | IC50 [3] | pIC50 [4] | pIC50 [5] | IC50 [6] | IC50 [7]
C=C1CC[C@@H]2OC(C)(C)[C@H](OC(C)=O)CC[C@@]2(C)[C@@H]1CC[C@]1(O)[C@@H](C)CC[C@@H]2OC(C)(C)C(=O)CC[C@]21C | < 4.52 | 4.66 | > 30 µM | < 4.52 | < 4.52 | > 30 µM | 20 µM
C[C@H]1CC[C@@H]2OC(C)(C)[C@@H](O)CC=C2[C@@]1(C)CC[C@]1(C)[C@@H](C)CC[C@@H]2OC(C)(C)[C@@]3(O)CC[C@]21O3 [SODWANONE V] | < 4.52 | < 4.52 | 15 µM | 4.64 | < 4.52 | 15 µM | 15 µM
CC1=C(CCC2=C(C)CC[C@@H]3OC(C)(C)[C@H](O)CC[C@@]23C)[C@]2(C)CCC(=O)C(C)(C)O[C@H]2CC1 [SODWANONE T] | < 4.52 | < 4.52 | > 30 µM | < 4.52 | < 4.52 | 20 µM | 20 µM
C[C@H]1CC[C@@H]2OC(C)(C)C(=O)CC[C@@]2(C)[C@]12CC[C@@H]([C@@]1(C)CC[C@@H]3OC(C)(C)C(=O)CC[C@]31C)O2 [YARDENONE] | < 4.52 | < 4.52 | – | < 4.52 | < 4.52 | – | > 30 µM
CC(C)C(=O)CC[C@@]1(C)[C@@H]2CC[C@H](C)[C@@]1(CC[C@@]1(C)C3=CC[C@@H](O)C(C)(C)O[C@@H]3CC[C@H]1C)O2 [SODWANONE W] | < 4.52 | < 4.52 | – | < 4.52 | < 4.52 | – | > 30 µM
C[C@H]1CC[C@@H]2OC(C)(C)C(=O)CC[C@@]2(C)[C@@]12O[C@H]([C@@]1(C)CC[C@@H]3OC(C)(C)C(=O)CC[C@]31C)C[C@H]2O | < 4.52 | < 4.52 | > 30 µM | < 4.52 | < 4.52 | > 30 µM | > 30 µM
CC1=C(CCC23CCC(=O)C(C)(C)C2=C(O)C(=O)C(C)=C3C)[C@]2(C)CCC(=O)C(C)(C)O[C@H]2CC1 (stereo partly drawn) [SODWANONE U] | < 4.52 | < 4.52 | > 30 µM | < 4.52 | < 4.52 | > 30 µM | > 30 µM
CC1=C(CC[C@H]2[C@]3(C)CCC(=O)C(C)(C)O[C@H]3CC[C@]2(C)O)[C@@]2(C)CCC(=O)C(C)(C)C2=C(O)C1=O [SODWANONE A] | < 4.52 | < 4.52 | > 30 µM | < 4.52 | < 4.52 | > 30 µM | 20 µM
CC1=C(CC[C@@H]2[C@H](C)CC[C@@H]3OC(C)(C)C(=O)CC[C@]32C)[C@@]2(C)CCC(=O)C(C)(C)C2=C(O)C1=O [SODWANONE B] | < 4.52 | < 4.52 | > 30 µM | < 4.52 | < 4.52 | > 30 µM | > 30 µM
CC1=C(CCC2=C(C)C(=O)C(O)=C3C(C)(C)C(=O)CC[C@]23C)[C@]2(C)CCC(=O)C(C)(C)O[C@H]2CC1 [10,11-DIHYDROSODWANONE B] | < 4.52 | < 4.52 | > 30 µM | < 4.52 | < 4.52 | 30 µM | 20 µM
C=C1CC[C@@H]2OC(C)(C)[C@H](O)CC[C@@]2(C)[C@@H]1CC[C@]1(O)[C@@H](C)CC[C@@H]2OC(C)(C)C(=O)CC[C@]21C | < 4.52 | < 4.52 | > 30 µM | < 4.52 | < 4.52 | > 30 µM | 25 µM
